Experimental data published in ChEMBL document CHEMBL3580617, “Discovery of Benzimidazole CYP11B2 Inhibitors with in Vivo Activity in Rhesus Monkeys” (ACS Med Chem Lett, 2015).
The source made the active and inactive calls. No cut-off for these calls is given here.

Tests used:
[1] = Inhibition of rhesus monkey CYP11B1; set-up: species or system Macaca mulatta
[2] = test system: Rhesus monkey; test: Reduction in aldosterone levels in low sodium diet fed rhesus monkey at 0.01 mg/kg, iv followed by 0.3 mg/kg ACTH dosing and measured 30 mins to 180 mins post ACTH administration by UPLC coupled with tandem mass spectrometry; assay type: functional, Macaca mulatta
How it was run: (§1)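 Anesthetized rhesus monkeys were given i.v. doses from 0.001 to 0.3 mg/kg. Plasma aldosterone and 11-deoxycortisol were quantified by LC-MS at time points up to 180 min postdose, and AUCs were determined for each. Plasma drug was measured at 90 min postdose. Free (unbound) concentrations were calculated from the measured fraction unbound in rhesus plasma.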

[3] = Intrinsic clearance in rhesus monkey liver microsomes at […] incubated for 10 mins before NADPH addition by LC/MS method; assay type: ADME, Macaca mulatta; settings: read-out: CLH
[4] = test system: Rhesus monkey; test: […] in 11-deoxycortisol levels in low sodium diet fed rhesus monkey at free plasma concentration up to 27 nM dosed at 0.01 to 0.3 mg/kg, iv followed by 0.3 mg/kg ACTH dosing and measured 90 mins post ACTH administration by UPLC coupled with tandem mass spectrometry; assay type: functional, organism-based; settings: Macaca mulatta; how it was run: as §1
[5] = test system: Rhesus monkey; test: Reduction in aldosterone levels in low sodium diet fed rhesus monkey assessed as free plasma concentration causing reduction in aldosterone at 0.3 mg/kg, iv followed by 0.3 mg/kg ACTH dosing and measured 90 mins post ACTH administration by UPLC coupled with tandem mass spectrometry; assay type: functional, Macaca mulatta; how it was run: as §1
[6] = test system: Rhesus monkey; test: Reduction in aldosterone levels in low sodium diet fed rhesus monkey assessed as free plasma concentration causing reduction in aldosterone at 0.01 mg/kg, iv followed by 0.3 mg/kg ACTH dosing and measured 90 mins post ACTH administration by UPLC coupled with tandem mass spectrometry; assay type: functional, Macaca mulatta; how it was run: as §1
[7] = test system: Rhesus monkey; test: Reduction in aldosterone levels in low sodium diet fed rhesus monkey at 0.3 mg/kg, iv followed by 0.3 mg/kg ACTH dosing and measured 30 mins to 180 mins post ACTH administration by UPLC coupled with tandem mass spectrometry; assay type: functional; settings: Macaca mulatta; how it was run: as §1
[8] = test system: Rhesus monkey; test: In-vivo inhibition of CYP11B1 in low sodium diet fed rhesus monkey at free plasma concentration up to 27 nM dosed at 0.01 to 0.3 mg/kg, iv followed by 0.3 mg/kg ACTH dosing and measured 90 mins post ACTH administration by UPLC coupled with tandem mass spectrometry; assay type: functional, organism-based; settings: Macaca mulatta; how it was run: as §1
[9] = test system: Rhesus monkey; test: Increase in 11-deoxycortisol levels in low sodium diet fed rhesus monkey up to 0.3 mg/kg, iv followed by 0.3 mg/kg ACTH dosing and measured 30 mins to 180 mins post ACTH administration by UPLC coupled with tandem mass spectrometry; assay type: functional, organism-based; settings: Macaca mulatta; how it was run: as §1
[10] = (§2) Inhibition of rhesus monkey CYP11B2 expressed in V79 cells incubated for 1 hr before 11-deoxycorticosterone substrate addition by HTRF-based assay; assay type: cell-based, Macaca mulatta
[11] = molecular target: Voltage-dependent L-type calcium channel subunit alpha-1C (Homo sapiens, UniProt Q13936); test: Block of Cav1.2 ion channel in functional assay (unknown origin)
[12] = molecular target: T1, Cytochrome P450 11B1, mitochondrial (Homo sapiens, UniProt P15538); test: Inhibition of human CYP11B1 expressed in V79 cells incubated for 1 hr before 11-deoxycortisol substrate addition by HTRF-based assay; assay type: cell-based
T1 sequence (P15538 whole entry): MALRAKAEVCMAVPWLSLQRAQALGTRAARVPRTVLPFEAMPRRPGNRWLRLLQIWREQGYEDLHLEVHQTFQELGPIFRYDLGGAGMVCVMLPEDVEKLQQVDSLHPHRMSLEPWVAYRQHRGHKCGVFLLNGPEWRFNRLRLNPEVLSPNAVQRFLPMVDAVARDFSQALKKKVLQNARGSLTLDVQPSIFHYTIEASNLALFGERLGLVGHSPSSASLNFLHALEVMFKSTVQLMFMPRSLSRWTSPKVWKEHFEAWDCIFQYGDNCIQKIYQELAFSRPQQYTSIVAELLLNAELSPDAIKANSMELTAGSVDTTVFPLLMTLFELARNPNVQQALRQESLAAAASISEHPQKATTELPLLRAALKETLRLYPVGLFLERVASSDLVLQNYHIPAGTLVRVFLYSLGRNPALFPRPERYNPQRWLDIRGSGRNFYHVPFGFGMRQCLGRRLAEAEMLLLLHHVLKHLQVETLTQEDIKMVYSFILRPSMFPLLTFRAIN
How it was run: (§3)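 Human CYP11B2 and CYP11B1 inhibition was tested in cell-based assays. Selectivity was taken as the hCYP11B1 IC50 divided by the hCYP11B2 IC50.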

[13] = molecular target: T2, Alpha-2B adrenergic receptor (Homo sapiens, UniProt P18089); test: Inhibition of adrenergic alpha-2B receptor (unknown origin)
T2 sequence (P18089 whole entry): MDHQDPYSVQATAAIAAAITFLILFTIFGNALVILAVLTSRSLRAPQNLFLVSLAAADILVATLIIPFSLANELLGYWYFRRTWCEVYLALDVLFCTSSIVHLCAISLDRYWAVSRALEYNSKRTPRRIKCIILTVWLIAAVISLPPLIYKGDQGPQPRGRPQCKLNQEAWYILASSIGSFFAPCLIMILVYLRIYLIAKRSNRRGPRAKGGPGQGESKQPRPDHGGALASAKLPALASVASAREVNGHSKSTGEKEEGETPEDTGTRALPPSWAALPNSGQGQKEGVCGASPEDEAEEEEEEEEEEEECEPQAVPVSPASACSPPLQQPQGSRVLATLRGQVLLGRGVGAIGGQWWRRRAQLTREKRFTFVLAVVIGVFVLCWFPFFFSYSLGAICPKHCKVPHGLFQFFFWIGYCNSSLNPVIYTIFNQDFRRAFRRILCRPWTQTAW
How it was run: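 Binding activity was profiled across a panel of 114 receptors, enzymes and ion channels, with an IC50 determined against any target that was hit.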

[14] = species: Homo sapiens; test: Selectivity index, ratio of IC50 for human CYP11B1 to IC50 for human CYP11B2; how it was run: as §3
[15] = test system: V79; test: as §2; assay type: cell-based; settings: Macaca mulatta
[16] = molecular target: T3, Cytochrome P450 11B2, mitochondrial (Homo sapiens, UniProt P19099); test: Inhibition of human CYP11B2 expressed in V79 cells incubated for 1 hr before 11-deoxycorticosterone substrate addition by HTRF-based assay; assay type: cell-based; how it was run: as §3
T3 sequence (P19099 whole entry): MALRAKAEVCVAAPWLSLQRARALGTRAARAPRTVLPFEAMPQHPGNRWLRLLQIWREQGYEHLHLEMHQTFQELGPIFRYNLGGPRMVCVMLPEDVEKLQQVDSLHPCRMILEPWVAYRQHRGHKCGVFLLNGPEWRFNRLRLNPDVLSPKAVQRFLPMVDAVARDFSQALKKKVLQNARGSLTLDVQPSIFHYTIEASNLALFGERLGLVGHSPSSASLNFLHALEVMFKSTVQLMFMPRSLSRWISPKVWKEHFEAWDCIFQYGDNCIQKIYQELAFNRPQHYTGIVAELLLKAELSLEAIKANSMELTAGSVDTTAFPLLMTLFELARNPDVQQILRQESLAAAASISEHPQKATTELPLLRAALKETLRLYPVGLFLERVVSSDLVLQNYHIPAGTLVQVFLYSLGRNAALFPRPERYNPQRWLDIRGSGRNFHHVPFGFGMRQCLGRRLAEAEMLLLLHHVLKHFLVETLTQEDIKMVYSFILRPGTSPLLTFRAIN

Chain of Voltage-dependent L-type calcium channel subunit alpha-1C (Q13936 whole entry): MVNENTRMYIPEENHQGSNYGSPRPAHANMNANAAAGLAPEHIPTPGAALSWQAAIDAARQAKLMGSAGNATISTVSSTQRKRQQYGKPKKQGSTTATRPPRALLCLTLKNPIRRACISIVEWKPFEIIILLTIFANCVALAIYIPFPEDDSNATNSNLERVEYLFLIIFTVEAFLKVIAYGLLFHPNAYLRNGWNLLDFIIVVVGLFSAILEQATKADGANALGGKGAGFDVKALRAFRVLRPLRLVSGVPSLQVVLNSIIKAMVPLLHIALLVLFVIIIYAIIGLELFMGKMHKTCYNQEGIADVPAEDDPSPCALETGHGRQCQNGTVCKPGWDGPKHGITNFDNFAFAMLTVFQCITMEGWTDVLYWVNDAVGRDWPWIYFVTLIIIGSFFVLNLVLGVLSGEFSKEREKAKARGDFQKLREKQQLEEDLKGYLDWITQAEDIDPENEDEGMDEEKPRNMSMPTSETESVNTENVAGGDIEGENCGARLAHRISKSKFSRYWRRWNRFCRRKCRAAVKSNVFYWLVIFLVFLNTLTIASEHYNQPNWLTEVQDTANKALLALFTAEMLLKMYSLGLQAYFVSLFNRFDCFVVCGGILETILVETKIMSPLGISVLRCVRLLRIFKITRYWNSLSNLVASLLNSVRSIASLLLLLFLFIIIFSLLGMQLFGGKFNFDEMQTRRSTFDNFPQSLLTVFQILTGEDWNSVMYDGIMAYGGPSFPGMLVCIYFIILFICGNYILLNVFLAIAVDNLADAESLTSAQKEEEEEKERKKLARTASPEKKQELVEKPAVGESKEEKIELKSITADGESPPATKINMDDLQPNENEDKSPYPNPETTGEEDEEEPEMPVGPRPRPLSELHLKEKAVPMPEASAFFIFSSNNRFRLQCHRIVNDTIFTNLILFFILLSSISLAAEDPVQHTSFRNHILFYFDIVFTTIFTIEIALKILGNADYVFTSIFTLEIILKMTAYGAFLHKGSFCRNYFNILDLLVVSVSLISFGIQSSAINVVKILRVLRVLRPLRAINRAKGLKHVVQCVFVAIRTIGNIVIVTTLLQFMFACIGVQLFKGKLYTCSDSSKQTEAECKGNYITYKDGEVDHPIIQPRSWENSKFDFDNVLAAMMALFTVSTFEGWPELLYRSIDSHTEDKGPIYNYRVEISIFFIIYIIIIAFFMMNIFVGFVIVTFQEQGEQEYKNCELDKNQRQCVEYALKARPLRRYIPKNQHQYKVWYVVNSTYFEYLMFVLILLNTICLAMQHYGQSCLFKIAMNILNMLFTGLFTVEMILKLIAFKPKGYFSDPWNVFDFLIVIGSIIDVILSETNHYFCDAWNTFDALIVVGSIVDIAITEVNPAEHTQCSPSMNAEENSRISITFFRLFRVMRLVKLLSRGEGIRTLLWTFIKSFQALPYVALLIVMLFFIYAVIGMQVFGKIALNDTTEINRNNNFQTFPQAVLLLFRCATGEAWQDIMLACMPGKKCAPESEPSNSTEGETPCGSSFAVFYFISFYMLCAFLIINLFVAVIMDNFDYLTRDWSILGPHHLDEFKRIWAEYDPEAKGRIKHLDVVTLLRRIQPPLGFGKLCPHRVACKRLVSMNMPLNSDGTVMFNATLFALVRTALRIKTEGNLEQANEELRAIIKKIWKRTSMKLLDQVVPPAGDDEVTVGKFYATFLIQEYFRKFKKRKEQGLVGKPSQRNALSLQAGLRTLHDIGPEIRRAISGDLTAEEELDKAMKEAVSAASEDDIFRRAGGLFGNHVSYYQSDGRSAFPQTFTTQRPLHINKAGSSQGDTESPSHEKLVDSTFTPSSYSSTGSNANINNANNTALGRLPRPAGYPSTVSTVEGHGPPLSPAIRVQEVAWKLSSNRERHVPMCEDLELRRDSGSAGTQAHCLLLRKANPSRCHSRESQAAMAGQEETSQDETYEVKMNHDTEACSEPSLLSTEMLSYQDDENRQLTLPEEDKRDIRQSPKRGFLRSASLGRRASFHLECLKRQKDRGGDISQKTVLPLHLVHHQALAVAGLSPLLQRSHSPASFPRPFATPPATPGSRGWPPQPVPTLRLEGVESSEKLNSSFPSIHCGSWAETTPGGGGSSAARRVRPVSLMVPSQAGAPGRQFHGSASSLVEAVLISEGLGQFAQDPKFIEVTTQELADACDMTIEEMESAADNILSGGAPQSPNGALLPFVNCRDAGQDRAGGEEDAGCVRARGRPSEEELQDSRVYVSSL

| Compound | IC50 [1] [nM] | inhibition (INH) [2] [%] | CLint scaled [3] [mL/min/kg] | inhibition [4] | Cp(f) [5] [nM] | Cp(f) [6] [nM] | inhibition in vivo at 0.3 mg/kg [7] [%] | inhibition [8] | Activity [9] | IC50 [10] [nM] | IC50 [11] [nM] | IC50 [12] [nM] | IC50 [13] [nM] | Ratio IC50 [14] | inhibition [15] | IC50 [16] [nM] |
| --- | --- | --- | --- | --- | --- | --- | --- | --- | --- | --- | --- | --- | --- | --- | --- | --- |
| CC(C)(O)c1cncc(-c2nc3ccc(F)cc3n2C2CC2)c1 [MSD-CYP11B2] | 41 | 62 | 22 | inactive | 27 | 12 | 95 | inactive | inactive | 0.3 | – | – | – | – | – | – |
| Fc1cncc(-c2nc3cc(F)c(F)cc3n2C2CC2)c1 | – | – | < 20 | – | – | – | – | – | – | – | > 30000 | 435 | 2490 | 93 | Active | 4.7 |
